Rows were chosen to be rich in hits. Some 1.8% of all compounds tested hit in one or more screens of this group.
Runt-SMMHC FRET – inhibitors of human RUNX1 Runt domain binding to CBFb-SMMHC; Q01196+Q13951; actives 0.74% (n = 220,000); inhibition, % at 20 µM; Cerulean-Runt/Venus-CBFb-SMMHC FRET ratio 530/480, 1 h;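 active means mean inhibition across duplicate retests at 20 µM reaching about 50%, limit read from the data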;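 further: inhibitors lower the FRET ratio by blocking Runt binding to CBFb-SMMHC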
Target sequence (Q01196 whole entry, looked up, the tested form may be a part): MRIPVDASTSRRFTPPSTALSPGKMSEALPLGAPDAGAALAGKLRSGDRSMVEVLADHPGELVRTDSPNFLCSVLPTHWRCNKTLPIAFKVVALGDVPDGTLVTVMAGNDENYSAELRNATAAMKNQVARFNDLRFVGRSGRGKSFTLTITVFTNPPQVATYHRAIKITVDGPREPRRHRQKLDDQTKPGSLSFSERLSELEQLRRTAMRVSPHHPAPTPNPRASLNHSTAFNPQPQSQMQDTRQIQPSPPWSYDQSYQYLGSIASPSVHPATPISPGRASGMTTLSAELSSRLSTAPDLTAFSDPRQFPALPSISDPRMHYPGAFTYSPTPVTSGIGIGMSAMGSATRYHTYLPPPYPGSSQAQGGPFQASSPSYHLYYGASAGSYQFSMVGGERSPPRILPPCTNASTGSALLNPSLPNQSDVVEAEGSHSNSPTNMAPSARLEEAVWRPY
Target sequence (Q13951 whole entry, looked up, the tested form may be a part): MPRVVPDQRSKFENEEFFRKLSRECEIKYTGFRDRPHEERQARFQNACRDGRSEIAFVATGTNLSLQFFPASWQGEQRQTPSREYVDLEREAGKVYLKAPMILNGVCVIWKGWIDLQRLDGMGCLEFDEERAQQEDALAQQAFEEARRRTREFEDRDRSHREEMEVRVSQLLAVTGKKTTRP
Runt-CBFb FRET – Runt domain-CBFb interaction inhibition; Q01196+Q13951; inhibition, % at 20 µM; actives 0.46% (n = 220,000); Cerulean-Runt/Venus-CBFb FRET ratio 530/480, 1 h;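 active means inhibition over about 50% at 20 µM in the single-dose screen, limit read from the data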
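Doses: 20 µM compound in 1% DMSO | Material: Cerulean-labeled Runt domain protein | Amount: Each fluorescent fusion protein 100 nM | Schedule: Two 1 h room-temperature incubations shielded from light | Measured by: FRET fluorescence | Evaluation: Loss of energy transfer signal | Controls: Unlabeled CBFb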
Rce1 inh – inhibitors of yeast Ras-converting enzyme; actives 0.27% (n = 290,000); calls only; Q03530; yeast membranes, quenched prenylated peptide cleavage fluorescence;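 active means fall in fluorescence gain of 50% or more versus controls, with final raw signal at or below 3038400; inconclusive means same 50% fall but final raw signal above 3038400; inactive means fall in fluorescence gain under 50%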
Platelet DG rel – platelet dense granule release activity. human platelet-rich plasma, SFLLRN dense granule ATP release, luminescence. inhibition, %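 (compounds screened at 7.5 µM in platelet-rich plasma)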. actives 0.22% (n = 300,000);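 active means mean replicate score, as percent of positive control, at or above 50; inconclusive means mean below 50 but at least one replicate at or above 50; inactive means mean and every replicate below 50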
RanGTP-Impb inh – disruptors of Ran-importin-beta complex formation – biochemical, FRET, CFP-Ran, YFP-importin-beta, homogeneous, primary screen | cell-free CFP-Ran/YFP-importin-beta FRET ratio | inhibition, % (no concentration beside the values) | actives 1.1% (n = 300,000);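 active means more than half of the replicate wells show a fall in the fluorescence ratio signal beyond about 16%, limit read from the data, passing the limit was not always enough; inconclusive means exactly half of the replicate wells pass the set limit; inactive means fewer than half of replicates pass the limit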
Hits are given with their value.

How did Cc1ccc(CO/N=C\Cc2snc(Sc3ncc(C(F)(F)F)cc3Cl)c2C#N)cc1 do in these assays?
Runt-SMMHC FRET: inactive; Runt-CBFb FRET: inactive; Rce1 inh: inactive; Platelet DG rel: inactive; RanGTP-Impb inh: inactive

What do the screens show for `O=C(NN1C(=O)c2cc(Br)ccc2NC1c1cc(Br)cc(Br)c1O)c1ccncc1` (stereo not given)?
Runt-SMMHC FRET: inactive; Runt-CBFb FRET: inactive; Rce1 inh: inactive; Platelet DG rel: inactive; RanGTP-Impb inh: inactive

What do the screens show for `COc1cccc2[nH]c(C(=O)NC(C)c3ccccc3)cc12` (stereo not given)?
Rce1 inh: active; Platelet DG rel: inactive; RanGTP-Impb inh: inactive

What do the screens show for `N=c1c(S(=O)(=O)c2ccc(Cl)cc2)cc2c(=O)n3ccccc3nc2n1CCc1ccccc1`?
Rce1 inh: inactive; Platelet DG rel: inactive; RanGTP-Impb inh: 50

Results for COc1cc(NS(=O)(=O)c2ccc(N/C=C\C(=O)c3ccc(OC)c(OC)c3)cc2)nc(OC)n1 ?
Runt-SMMHC FRET: 82.6; Runt-CBFb FRET: inactive; Rce1 inh: inactive; Platelet DG rel: inactive; RanGTP-Impb inh: inactive

Results for Nc1c(S(=O)(=O)c2cccs2)c2nc3ccccc3nc2n1CCc1ccccc1 ?
Runt-SMMHC FRET: inactive; Runt-CBFb FRET: inactive; Rce1 inh: inactive; Platelet DG rel: inactive; RanGTP-Impb inh: inconclusive

How did Nc1c(Cl)ncnc1N/N=C/c1ccc(O)cc1 do in these assays?
Runt-SMMHC FRET: inactive; Runt-CBFb FRET: inactive; Rce1 inh: inactive; Platelet DG rel: 71.9; RanGTP-Impb inh: inactive

What do the screens show for `Cc1cc(C)c2c(=O)[nH]c(SCC(=O)Nc3ccc(N(C)C)cc3)nc2n1`?
Runt-SMMHC FRET: inactive; Runt-CBFb FRET: inactive; Rce1 inh: inactive; Platelet DG rel: inactive; RanGTP-Impb inh: inactive

What do the screens show for `CC(=O)c1ccc(NC(=O)c2ccc3snnc3c2)cc1`?
Rce1 inh: inactive; Platelet DG rel: inactive; RanGTP-Impb inh: inactive

How did COc1ccc(C2CC(c3ccc4ccccc4c3)=NN2C(=O)CNC2CCCCC2)cc1 (stereo not given) do in these assays?
Runt-SMMHC FRET: inactive; Runt-CBFb FRET: inactive; Rce1 inh: active; Platelet DG rel: inactive; RanGTP-Impb inh: inactive

What do the screens show for `COc1cc(/C=C(\C#N)c2nc3ccccc3[nH]2)cc(Br)c1OCc1ccccc1`?
Runt-SMMHC FRET: inactive; Runt-CBFb FRET: inactive; Rce1 inh: inactive; Platelet DG rel: inactive; RanGTP-Impb inh: inactive

What do the screens show for `COCCNC(=O)C(=O)Nc1cc2c3c(c1)CCC(=O)N3CCC2`?
Rce1 inh: inactive; Platelet DG rel: inactive; RanGTP-Impb inh: inactive

Results for O=C(CCC1CCCCC1)NCCN1C2=NC[C@H](Cc3ccc(O)cc3)N2C[C@H]1Cc1ccc(O)cc1 ?
Runt-SMMHC FRET: inactive; Runt-CBFb FRET: inactive; Rce1 inh: inactive; Platelet DG rel: inactive; RanGTP-Impb inh: 16

What do the screens show for `CCOC(=O)c1cc2c(=O)n3cccc(C)c3nc2n(CCCOC)c1=NC(=O)c1cccnc1`?
Runt-SMMHC FRET: inactive; Runt-CBFb FRET: 110; Rce1 inh: inactive; Platelet DG rel: inactive; RanGTP-Impb inh: 129

How did Cc1ccc(S(=O)(=O)N2CCN(C(=O)Cc3ccc4c(c3)OCCO4)CC2)cc1C do in these assays?
Runt-SMMHC FRET: inactive; Runt-CBFb FRET: inactive; Rce1 inh: inactive; Platelet DG rel: inactive; RanGTP-Impb inh: inactive

What do the screens show for `C[C@H](NC(=O)c1ccccc1)C(=O)N1CCC2(CC1)NCCc1[nH]cnc12`?
Rce1 inh: inactive; Platelet DG rel: inactive; RanGTP-Impb inh: inactive

What do the screens show for `COC(=O)c1ccc(NC(=S)NNC(=O)c2ccccc2)cc1`?
Runt-SMMHC FRET: inactive; Runt-CBFb FRET: inactive; Rce1 inh: inactive; Platelet DG rel: inactive; RanGTP-Impb inh: inactive

What do the screens show for `CC(=O)c1cccc(NC(=O)Nc2c(C)nn(C)c2C)c1`?
Runt-SMMHC FRET: inactive; Runt-CBFb FRET: inactive; Rce1 inh: inactive; Platelet DG rel: inactive; RanGTP-Impb inh: 63

Results for Fc1ccc(/C=N/Nc2nccnc2Cl)cc1 ?
Rce1 inh: inactive; Platelet DG rel: inactive; RanGTP-Impb inh: inactive

Results for COc1ccc2c(c1)NC(c1ccc(N(C)C)cc1)c1cccn1-2 (stereo not given) ?
Runt-SMMHC FRET: inactive; Runt-CBFb FRET: inactive; Rce1 inh: inactive; Platelet DG rel: inactive; RanGTP-Impb inh: 42

How did CCCn1c(C)cc(C(=O)CN2C(=O)c3cccc(N)c3C2=O)c1C do in these assays?
Runt-SMMHC FRET: 57.2; Runt-CBFb FRET: inactive

Results for CCC(C)/C(C)=N/NC(=O)c1cn(-c2ccccc2)nc1-c1ccccc1 (stereo not given) ?
Runt-SMMHC FRET: inactive; Runt-CBFb FRET: inactive; Rce1 inh: inactive; Platelet DG rel: inactive; RanGTP-Impb inh: inactive

How did CC1CCN(c2nc3ccccc3nc2C(C#N)C(=O)NC2CCCCC2)CC1 (stereo not given) do in these assays?
Runt-SMMHC FRET: inactive; Runt-CBFb FRET: inactive; Rce1 inh: inactive; Platelet DG rel: inactive; RanGTP-Impb inh: 49.7

Results for CCN1CCc2c(sc(NC(=O)c3ccc(S(=O)(=O)N(CC)c4ccccc4)cc3)c2C(N)=O)C1 ?
Rce1 inh: inactive; Platelet DG rel: inactive; RanGTP-Impb inh: 72

What do the screens show for `NCCCC[C@@H]1NC(=O)c2cc([N+](=O)[O-])cc(I)c2SC[C@@H](C(=O)NCC(N)=O)NC(=O)CNC1=O`?
Runt-SMMHC FRET: inactive; Runt-CBFb FRET: inactive; Rce1 inh: inactive; Platelet DG rel: inactive; RanGTP-Impb inh: inactive

Results for CCOC(=O)N1CCc2c(sc(NC(C)=O)c2C(N)=O)C1 ?
Rce1 inh: inactive; Platelet DG rel: inactive; RanGTP-Impb inh: inactive

What do the screens show for `C=CCc1cc(OC)ccc1OCCOCCN1CCc2ccccc2C1`?
Runt-SMMHC FRET: inactive; Runt-CBFb FRET: inactive; Rce1 inh: inactive; Platelet DG rel: inactive; RanGTP-Impb inh: inactive

Results for O=C(O)c1ccc(N/N=C/C2=Cc3ccccc3OC2)cc1 ?
Runt-SMMHC FRET: inactive; Runt-CBFb FRET: inactive; Rce1 inh: inactive; Platelet DG rel: inactive; RanGTP-Impb inh: 21

What do the screens show for `OCCCNC(=S)Nc1ccc2nc(-c3ccccn3)c(-c3ccccn3)nc2c1`?
Runt-SMMHC FRET: inactive; Runt-CBFb FRET: inactive; Rce1 inh: inactive; Platelet DG rel: inactive; RanGTP-Impb inh: 36

How did CN1CCc2c(sc(NC(=O)Cc3ccc(F)cc3)c2C(N)=O)C1 do in these assays?
Rce1 inh: inactive; Platelet DG rel: inactive; RanGTP-Impb inh: 131

Results for O=C(c1ccc(Br)cc1)N1CCN(Cc2ccccc2)CC1 ?
Rce1 inh: inactive; Platelet DG rel: inactive; RanGTP-Impb inh: inactive

How did CC(C)OCCCn1c(=N)c(S(=O)(=O)c2ccccc2)cc2c(=O)n3ccccc3nc21 do in these assays?
Rce1 inh: inactive; Platelet DG rel: inactive; RanGTP-Impb inh: inactive

What do the screens show for `Cc1ccc(NC(=O)Cn2cc([N+](=O)[O-])nc2C)cc1C`?
Rce1 inh: inactive; Platelet DG rel: inactive; RanGTP-Impb inh: inactive

How did Cc1ccc(CNC(=O)CCCNS(=O)(=O)c2cccc3nonc23)cc1 do in these assays?
Runt-SMMHC FRET: inactive; Runt-CBFb FRET: inactive; Rce1 inh: inactive; Platelet DG rel: inactive; RanGTP-Impb inh: inactive

What do the screens show for `O=C(NCCCO)c1ccc2[nH]c3c(c2c1)CCCC3`?
Runt-SMMHC FRET: inactive; Runt-CBFb FRET: inactive; Rce1 inh: inactive; Platelet DG rel: inactive; RanGTP-Impb inh: inactive

What do the screens show for `CC1CC1C(=O)Nc1cc(S(=O)(=O)N2CCOCC2)ccc1N1CCCC1` (stereo not given)?
Runt-SMMHC FRET: inactive; Runt-CBFb FRET: inactive; Platelet DG rel: inactive; RanGTP-Impb inh: inactive

Results for CCOC(=O)C(OC(=O)c1sc(=S)n(C)c1C)C(C)=O (stereo not given) ?
Runt-SMMHC FRET: inactive; Runt-CBFb FRET: inactive; Rce1 inh: inactive; Platelet DG rel: 50; RanGTP-Impb inh: inactive

How did Cc1ccc(NC2=CC(=O)CC(C)(C)C2)cc1F do in these assays?
Rce1 inh: inactive; Platelet DG rel: inactive; RanGTP-Impb inh: inactive

How did COC(=O)c1ccc2nc(NC(=O)C3CC3)sc2c1 do in these assays?
Rce1 inh: inactive; Platelet DG rel: inactive; RanGTP-Impb inh: inactive

Screening results as filed in PubChem.
